According to ChEMBL document CHEMBL4390679 (J Med Chem, 2019):
Values belong to the molecule of their own block, whether it stands above or below them. Calls of active or inactive are those of the source. The calls are words filed in the database; no cut-off is given here. Starred links: 1 amine or outer side, 2 acyl side, 3 side chain; linkers in the order of their positions; H or OH if unused. Positions of bridges follow the written chain, without caps; N, C: chain ends. Non-standard residues stand in square brackets, D forms with d. Residues, ends and D or L forms follow the SMILES beside them. Abu(4-yl) = O=C([C@H](CC[*:3])N[*:1])[*:2]; N(4-F-Bzl)Gly = O=C(O)CNCc1ccc(F)cc1; X1 = O=C(CN(CCCO)[*:1])[*:2]

Experiments:
Vasopressin V1a receptor = Vasopressin V1a receptor (Homo sapiens, UniProt P37288); assay: Agonist activity at recombinant human V1a receptor expressed in HEK293 cells assessed as increase in intracellular calcium level measured at 3 secs interval for 5 mins by fura-2/AM dye based micro spectrofluorometric method; assay type: cell-based
Vasopressin V1b receptor = target: T1, Vasopressin V1b receptor (Homo sapiens, UniProt P47901); assay: Agonist activity at recombinant human V1b receptor expressed in HEK293 cells assessed as increase in intracellular calcium level measured at 3 secs interval for 5 mins by fura-2/AM dye based micro spectrofluorometric method; assay type: cell-based
T1 sequence (P47901 whole entry): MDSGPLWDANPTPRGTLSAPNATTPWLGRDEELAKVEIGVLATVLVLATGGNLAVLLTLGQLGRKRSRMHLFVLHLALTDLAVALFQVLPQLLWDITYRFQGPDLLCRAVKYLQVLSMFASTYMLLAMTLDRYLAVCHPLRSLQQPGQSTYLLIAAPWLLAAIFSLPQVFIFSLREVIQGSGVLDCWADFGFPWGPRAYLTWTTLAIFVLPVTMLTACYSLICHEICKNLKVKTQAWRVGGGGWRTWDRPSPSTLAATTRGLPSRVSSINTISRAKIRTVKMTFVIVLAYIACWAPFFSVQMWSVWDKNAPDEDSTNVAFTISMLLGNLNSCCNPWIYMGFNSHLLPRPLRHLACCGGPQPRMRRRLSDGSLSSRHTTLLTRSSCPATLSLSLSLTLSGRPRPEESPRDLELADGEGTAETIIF

Oxytocin receptor [1] = target: T2, Oxytocin receptor (Homo sapiens, UniProt P30559); assay: Displacement of [3H]OT from recombinant human OTR expressed in HEK293 cell membranes measured after 1 hr
T2 sequence (P30559 whole entry): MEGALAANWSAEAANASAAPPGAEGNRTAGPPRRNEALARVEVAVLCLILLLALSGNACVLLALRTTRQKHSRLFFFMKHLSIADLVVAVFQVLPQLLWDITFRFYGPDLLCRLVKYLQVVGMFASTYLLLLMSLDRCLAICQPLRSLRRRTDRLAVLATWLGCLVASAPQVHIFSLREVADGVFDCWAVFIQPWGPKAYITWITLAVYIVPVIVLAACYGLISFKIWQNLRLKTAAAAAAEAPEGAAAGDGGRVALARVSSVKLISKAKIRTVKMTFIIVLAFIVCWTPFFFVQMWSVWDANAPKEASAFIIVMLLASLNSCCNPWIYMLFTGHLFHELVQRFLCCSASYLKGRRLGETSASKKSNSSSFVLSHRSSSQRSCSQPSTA

Oxytocin receptor [2] = target: T2, Oxytocin receptor; assay: Agonist activity at recombinant human OTR expressed in HEK293 cells assessed as increase in intracellular calcium level measured at 3 secs interval for 5 mins by fura-2/AM dye based micro spectrofluorometric method; assay type: functional, cell-based
Homo sapiens [3] = species on record: Homo sapiens; assay: Selectivity ratio of EC50 for recombinant human V1b receptor expressed in HEK293 cells to EC50 for recombinant human OTR expressed in HEK293 cells; assay type: cell-based
Method in brief: (§1)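 Agonist response measured in HEK-293 cells stably expressing human OTR, V1aR or V1bR, loaded with 1 µM fura-2/AM for 30 min at 37 °C, washed in HEPES-buffered saline pH 7.4. F340/F380 ratio read every 3 s for 5 min at 37 °C, normalized to baseline and to maximal OT (OTR) or AVP (V1aR, V1bR) response; EC50 taken from these curves. n = 3, 20 cells per dish.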

Homo sapiens [4] = species on record: Homo sapiens; assay: Selectivity ratio of EC50 for recombinant human V1a receptor expressed in HEK293 cells to EC50 for recombinant human OTR expressed in HEK293 cells; assay type: cell-based; method in brief: as §1
Mus musculus [5] = assay: Antidepressant-like activity in CD38KOCC Slc:ICR mouse model of autism spectrum disorder assessed as immobility time at 100 ng/ml, ip administered as single dose for 30 mins prior to testing measured for last 4 mins of 6 mins test by tail suspension test (reference value: 74.2 +/- 2.9 sec); assay type: functional
Mus musculus [6] = assay: Cognition enhancing effect in CD38KOCC Slc:ICR mouse model of autism spectrum disorder assessed as sucrose consumption over water at 100 ng/ml, ip administered as single dose measured after 60 mins relative to control (reference value: 0.46 +/- 0.04); assay type: functional
Mus musculus [7] = assay: Cognition enhancing effect in CD38 knock out Slc:ICR mouse sire model of autism spectrum disorder assessed as latency time to retrieve pups by sires at 100 ng/ml, ip administered as single dose measured after 12 hrs by parental retrieval test (reference value: 233 +/- 68 sec); assay type: functional
[8] = Half life in Slc:ICR mouse plasma during slow phase at 100 ng/g, iv measured for 15 to 60 mins by LC-MS/MS analysis; assay type: ADME, organism-based
Method in brief: (§2)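 Male ICR mice (30 g) were given 100 ng/g i.v. via the tail vein. Blood was taken by cardiac puncture immediately and at 5, 15 and 30 min; CSF was taken at 30 min or 12 h. Plasma was deproteinized with acetonitrile/methanol 1:1 containing [13C6,15N]OT internal standard and analysed by LC-MS/MS (C8 column, SRM).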

[9] = Plasma concentration in Slc:ICR mouse at 100 ng/g, iv measured immediately by LC-MS/MS analysis; assay type: ADME, organism-based; conditions: in vivo; method in brief: as §2
[10] = target: T3, Oxytocin receptor (Homo sapiens) (UniProt P30559); assay: Displacement of [3H]OT from recombinant human OTR expressed in HEK293 cell membranes assessed as dissociation half life for [3H]OT binding
T3 sequence (whole entry): T2 sequence (P30559 whole entry)
Method in brief: (§3)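 Membranes from HEK-293 cells stably expressing human OTR (5 µg/well) in 50 mM Tris, 10 mM MgCl2, 0.1% BSA, pH 7.4. [3H]OT added at 200 pM, 500 pM and 1 nM; bound and free separated by rapid filtration at multiple time points to build association curves. Kon and Koff fitted; t1/2 from Koff = ln2/t1/2. Two experiments, each in duplicate.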

Mus musculus [11] = assay: Cognition enhancing effect in CD38 knock out Slc:ICR mouse sire model of autism spectrum disorder assessed as latency time to retrieve pups by sires at 100 ng/ml, ip administered as single dose measured after 5 hrs by parental retrieval test (reference value: 233 +/- 68 sec); assay type: functional
Mus musculus [12] = assay: Cognition enhancing effect in CD38 knock out Slc:ICR mouse sire model of autism spectrum disorder assessed as latency time to retrieve pups by sires at 100 ng/ml, ip administered as single dose measured after 24 hrs by parental retrieval test (reference value: 233 +/- 68 sec); assay type: functional
[13] = target: T3, Oxytocin receptor (Homo sapiens); assay: Displacement of [3H]OT from recombinant human OTR expressed in HEK293 cell membranes assessed as association rate constant for [3H]OT binding; method in brief: as §3
[14] = Half life in Slc:ICR mouse plasma during fast phase at 100 ng/g, iv measured for 15 mins by LC-MS/MS analysis; assay type: ADME, organism-based; method in brief: as §2
[15] = target: T3, Oxytocin receptor (Homo sapiens); assay: Displacement of [3H]OT from recombinant human OTR expressed in HEK293 cell membranes assessed as dissociation rate constant for [3H]OT binding; method in brief: as §3
Mus musculus [16] = assay: Cognition enhancing effect in CD38 knock out Slc:ICR mouse sire model of autism spectrum disorder assessed as latency time to retrieve pups by sires at 100 ng/ml, ip administered as single dose measured after 30 mins by parental retrieval test (reference value: 600 sec); assay type: functional
[17] = Drug level in Slc:ICR mouse cerebrospinal fluid at 100 ng/g, iv measured after 30 mins by LC-MS/MS analysis; assay type: ADME, organism-based; conditions: Slc:ICR, cerebrospinal fluid, 100 ng/g, read-out: Drug uptake; method in brief: as §2
Mus musculus [18] = assay: Antidepressant-like activity in CD38KOCC Slc:ICR mouse model of autism spectrum disorder assessed as decrease in immobility time at 100 ng/ml, ip administered as single dose for 24 hrs prior to testing measured for last 4 mins of 6 mins test by tail suspension test
Mus musculus [19] = assay: Cognition enhancing effect in CD38KOCC Slc:ICR mouse model of autism spectrum disorder assessed as increase in sucrose consumption over water at 100 ng/ml, ip administered as single dose measured after 24 hrs; assay type: functional, organism-based
[20] = Drug level in Slc:ICR mouse cerebrospinal fluid at 100 ng/g, iv measured after 12 hrs by LC-MS/MS analysis; assay type: ADME, organism-based; conditions: Slc:ICR, cerebrospinal fluid, 100 ng/g, read-out: Drug uptake; method in brief: as §2
[21] = Stability in mouse plasma assessed as parent compound remaining at 50 ng/ml measured after 2 hrs by LC-MS/MS analysis; assay type: ADME, cell-free; conditions: read-out: Stability
Method in brief: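 Pooled mouse plasma spiked to a final 50 ng/mL was incubated at 37 °C for 1–120 min, quenched with acetonitrile/methanol 1:1 plus internal standard, and analysed by LC-MS/MS. Percent of the initial concentration was calculated; 85–115% was taken as acceptable.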

Chain of Vasopressin V1a receptor (P37288 whole entry): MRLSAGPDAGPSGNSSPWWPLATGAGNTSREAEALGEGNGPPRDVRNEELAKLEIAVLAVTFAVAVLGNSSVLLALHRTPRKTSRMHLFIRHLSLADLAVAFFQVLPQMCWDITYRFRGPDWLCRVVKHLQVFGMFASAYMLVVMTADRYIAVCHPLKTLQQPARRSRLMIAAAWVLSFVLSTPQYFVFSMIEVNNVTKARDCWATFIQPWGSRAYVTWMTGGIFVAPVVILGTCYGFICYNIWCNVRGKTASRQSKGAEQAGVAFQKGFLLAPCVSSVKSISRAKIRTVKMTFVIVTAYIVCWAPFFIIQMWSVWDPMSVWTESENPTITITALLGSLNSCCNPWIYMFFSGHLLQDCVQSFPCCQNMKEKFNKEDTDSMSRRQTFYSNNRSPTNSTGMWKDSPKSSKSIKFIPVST

EC50 (Vasopressin V1a receptor): > 10 nM | EC50 (Vasopressin V1b receptor): > 10 nM | Ki (Oxytocin receptor [1]): 3 nM | EC50 (Oxytocin receptor [2]): 0.15 nM
Structure (SMILES): CC[C@H](C)[C@@H]1NC(=O)[C@H](Cc2ccc(O)cc2)NC(=O)[C@@H](N)CCSC[C@@H](C(=O)N(CCCO)CC(=O)N[C@@H](CC(C)C)C(=O)NCC(N)=O)NC(=O)[C@H](CC(N)=O)NC(=O)[C@H](CCC(N)=O)NC1=O (H-[Abu(4-yl)]YIQNC[X1]LG-NH2; thioether 1-6)
Ratio EC50 (Homo sapiens [3]): > 66.6 | Ratio EC50 (Homo sapiens [4]): > 66.6

EC50 (Vasopressin V1a receptor): 2.2 nM | half-life [8]: 2.86 min | Cp [9]: 118 ng/mL | T1/2 [10]: 6.38 min | EC50 (Vasopressin V1b receptor): 0.5 nM | Ki (Oxytocin receptor [1]): 0.51 nM | K [13]: 1.05 ×10⁸ /M/min | half-life [14]: 2.84 min | EC50 (Oxytocin receptor [2]): 0.028 nM | K [15]: 0.1 min⁻¹ | concentration at 0.5 h [17]: 0.1 ng/mL | concentration at 12 h [20]: 0.38 ng/mL | remaining at 2 h, 50 ng/ml [21]: 85 to 115%
Structure (SMILES): CC[C@H](C)[C@@H]1NC(=O)[C@H](Cc2ccc(O)cc2)NC(=O)[C@@H](N)CSSC[C@@H](C(=O)N(CC(=O)N[C@@H](CC(C)C)C(=O)NCC(N)=O)Cc2ccc(F)cc2)NC(=O)[C@H](CC(N)=O)NC(=O)[C@H](CCC(N)=O)NC1=O (H-CYIQNC[N(4-F-Bzl)Gly]LG-NH2; disulfide 1-6)
Time (Mus musculus [5]): 149.5 s | Ratio (Mus musculus [6]): 0.79 | Time (Mus musculus [7]): 155 s | Time (Mus musculus [11]): 381 s | Time (Mus musculus [12]): 413 s | Ratio EC50 (Homo sapiens [3]): 17.5 | Ratio EC50 (Homo sapiens [4]): 75.3 | Time (Mus musculus [16]): 297 s | Activity (Mus musculus [18]): inactive | Activity (Mus musculus [19]): inactive
